The source made the active and inactive calls. The calls are words filed in the database; no cut-off is given here.
Columns and labels:
Plasmodium chabaudi [1] = test: Antimalarial activity against nonlethal Plasmodium chabaudi chabaudi AS infected in C57BL/6 mouse assessed as inhibition of parasitemia at 0.075 mg/kg/day, ip administered 1 hr post-infection and measured on day 7 post-infection; format: functional, organism-based
Outline: (§1)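 C57BL/6 mice (7-10 per group, 7-10 weeks old, 20 ± 3 g) were infected i.p. with 10^6 P. chabaudi chabaudi AS infected erythrocytes. Violacein was given i.p. daily for 11 days (days 0-10), starting 1 h post-infection. Parasitemia was counted daily on Giemsa-stained smears (≥1,000 erythrocytes) and inhibition was calculated against untreated infected mice.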

Plasmodium chabaudi [2] = test: Antimalarial activity against lethal Plasmodium chabaudi chabaudi AJ infected in C57BL/6 mouse assessed as mouse survival rate at 7.5 mg/kg/day, ip administered 1 hr post-infection and measured on day 16 post-infection; format: functional; details: route intraperitoneal
Outline: (§2)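 C57BL/6 mice, groups of 10, aged 7-10 weeks, 20 ± 3 g, infected i.p. with 106 IE of lethal P. c. chabaudi AJ; 7.5 mg/kg/day given i.p. for 11 consecutive days (days 0-10 p.i.), first dose 1 h p.i.; survival followed daily versus untreated mice; Log-Rank test.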

Plasmodium chabaudi [3] = test: Antimalarial activity against nonlethal Plasmodium chabaudi chabaudi AS infected in C57BL/6 mouse assessed as inhibition of parasitemia at 3.75 mg/kg/day, ip administered 1 hr post-infection and measured on day 5 post-infection; format: functional; details: route intraperitoneal
Outline: (§3)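 C57BL/6 mice (7-10 per group, aged 7-10 weeks, 20 ± 3 g) infected i.p. with 106 IE of P. c. chabaudi AS; given daily i.p. doses of 0.75 to 7.5 mg/kg/day for 11 consecutive days (days 0-10), first dose 1 h p.i. Parasitemia counted daily in Giemsa-stained smears (≥1,000 erythrocytes) until day 12; inhibition relative to untreated mice.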

Plasmodium chabaudi [4] = test: Antimalarial activity against lethal Plasmodium chabaudi chabaudi AJ infected in C57BL/6 mouse assessed as mouse survival rate at 7.5 mg/kg/day, ip administered 1 hr post-infection and measured on day 9 post-infection; format: functional; details: route intraperitoneal; outline: as §2
Plasmodium chabaudi [5] = test: Antimalarial activity against nonlethal Plasmodium chabaudi chabaudi AS infected in C57BL/6 mouse assessed as inhibition of parasitemia at 0.075 mg/kg/day, ip administered 1 hr post-infection and measured on day 6 post-infection; format: functional, organism-based; outline: as §1
Plasmodium chabaudi [6] = test: Antimalarial activity against nonlethal Plasmodium chabaudi chabaudi AS infected in C57BL/6 mouse assessed as inhibition of parasitemia at 0.075 mg/kg/day, ip administered 1 hr post-infection and measured on day 5 post-infection; format: functional, organism-based; outline: as §1
Plasmodium chabaudi [7] = test: Antimalarial activity against nonlethal Plasmodium chabaudi chabaudi AS infected in C57BL/6 mouse assessed as inhibition of parasitemia at 7.5 mg/kg/day, ip administered 5 days post-infection and measured on day 7 post-infection; format: functional; details: route intraperitoneal
Outline: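 Mice infected i.p. with 106 P. c. chabaudi AS IE; 7.5 mg/kg/day given i.p. daily from day 5 p.i. (16% parasitemia) to day 10 (6 days). Parasitemia counted daily in Giemsa-stained smears (≥1,000 erythrocytes) versus untreated mice; Mann-Whitney U test.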

Plasmodium chabaudi [8] = test: Antimalarial activity against lethal Plasmodium chabaudi chabaudi AJ infected in C57BL/6 mouse assessed as mouse survival rate at 7.5 mg/kg/day, ip administered 1 hr post-infection and measured on day 14 post-infection; format: functional; details: route intraperitoneal; outline: as §2
Plasmodium chabaudi [9] = test: Antimalarial activity against nonlethal Plasmodium chabaudi chabaudi AS infected in C57BL/6 mouse assessed as inhibition of parasitemia at 7.5 mg/kg/day, ip administered 1 hr post-infection and measured on day 8 post-infection; format: functional; details: route intraperitoneal; outline: as §3
Plasmodium chabaudi [10] = test: Antimalarial activity against nonlethal Plasmodium chabaudi chabaudi AS infected in C57BL/6 mouse assessed as inhibition of parasitemia at 0.75 mg/kg/day, ip administered 1 hr post-infection and measured on day 8 post-infection; format: functional; details: route intraperitoneal; outline: as §3
Plasmodium chabaudi [11] = test: Antimalarial activity against nonlethal Plasmodium chabaudi chabaudi AS infected in C57BL/6 mouse assessed as inhibition of parasitemia at 7.5 mg/kg/day, ip administered 1 hr post-infection and measured on day 6 post-infection; format: functional; details: route intraperitoneal; outline: as §3
Plasmodium falciparum [12] = test: Antimalarial activity against Plasmodium falciparum mature blood forms (24 to 48 hrs ring stage) infected in erythrocytes after 24 hrs by [3H]hypoxanthine incorporation assay; format: functional, organism-based; details: in the assay text read “trophozoites and schizonts stage” for “ring stage”
Outline: (§4)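 Synchronized (±6 h) P. falciparum 3D7 blood stages were prepared by repeated 5% sorbitol treatment. Rings (0-24 h) or trophozoites/schizonts (24-48 h) were used at 1% parasitemia and 2% final hematocrit, exposed to violacein for 24 h, and growth was read by [3H]-hypoxanthine incorporation. Inhibition % = [1 − (CPM treated − CPM uninfected RBC)/(CPM untreated − CPM uninfected RBC)] × 100. Runs were in triplicate.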

Plasmodium chabaudi [13] = test: Antimalarial activity against nonlethal Plasmodium chabaudi chabaudi AS infected in C57BL/6 mouse assessed as inhibition of parasitemia at 7.5 mg/kg/day, ip administered 1 hr post-infection and measured on day 7 post-infection; format: functional; details: route intraperitoneal; outline: as §3
Plasmodium falciparum [14] = test: Antimalarial activity against Plasmodium falciparum young blood forms (0 to 24 hrs ring stage) infected in erythrocytes after 24 hrs by [3H]hypoxanthine incorporation assay; format: functional, organism-based; outline: as §4
Plasmodium chabaudi [15] = test: Antimalarial activity against nonlethal Plasmodium chabaudi chabaudi AS infected in C57BL/6 mouse assessed as inhibition of parasitemia at 0.75 mg/kg/day, ip administered 1 hr post-infection and measured on day 6 post-infection; format: functional; details: route intraperitoneal; outline: as §3
Plasmodium chabaudi [16] = test: Antimalarial activity against nonlethal Plasmodium chabaudi chabaudi AS infected in C57BL/6 mouse assessed as inhibition of parasitemia at 0.75 mg/kg/day, ip administered 1 hr post-infection and measured on day 7 post-infection; format: functional; details: route intraperitoneal; outline: as §3
Plasmodium chabaudi [17] = test: Antimalarial activity against nonlethal Plasmodium chabaudi chabaudi AS infected in C57BL/6 mouse assessed as inhibition of parasitemia at 7.5 mg/kg/day, ip administered 1 hr post-infection and measured on day 5 post-infection; format: functional; details: route intraperitoneal; outline: as §3
Plasmodium chabaudi [18] = test: Antimalarial activity against nonlethal Plasmodium chabaudi chabaudi AS infected in C57BL/6 mouse assessed as inhibition of parasitemia at 0.075 mg/kg/day, ip administered 1 hr post-infection and measured on day 8 post-infection; format: functional; details: route intraperitoneal
Plasmodium chabaudi [19] = test: Antimalarial activity against nonlethal Plasmodium chabaudi chabaudi AS infected in C57BL/6 mouse assessed as inhibition of parasitemia at 3.75 mg/kg/day, ip administered 1 hr post-infection and measured on day 6 post-infection; format: functional; details: route intraperitoneal; outline: as §3
Plasmodium chabaudi [20] = test: Antimalarial activity against nonlethal Plasmodium chabaudi chabaudi AS infected in C57BL/6 mouse assessed as inhibition of parasitemia at 0.75 mg/kg/day, ip administered 1 hr post-infection and measured on day 5 post-infection; format: functional; details: route intraperitoneal; outline: as §3
Plasmodium chabaudi [21] = test: Antimalarial activity against nonlethal Plasmodium chabaudi chabaudi AS infected in C57BL/6 mouse assessed as inhibition of parasitemia at 3.75 mg/kg/day, ip administered 1 hr post-infection and measured on day 7 post-infection; format: functional; details: route intraperitoneal; outline: as §3
[22] = Toxicity in erythrocytes assessed as red blood cell density at 14 uM after 48 hrs; format: cell-based; details: erythrocyte
Outline: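 Uninfected erythrocytes were cultured 48 h at 37°C with a range of violacein concentrations. Cells were counted in a Neubauer chamber. RBC density was expressed as % of the drug-free control: (RBC/mL with violacein ÷ RBC/mL without) × 100. Results are means of triplicates ± SD, with Mann-Whitney U test for significance.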

Plasmodium chabaudi [23] = test: Antimalarial activity against nonlethal Plasmodium chabaudi chabaudi AS infected in C57BL/6 mouse assessed inhibition of parasitemia at 7.5 mg/kg/day, ip for 10 days followed by compound withdrawal and measured on day 16 post-infection; format: functional; details: route intraperitoneal
Outline: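 Mice infected i.p. with 106 P. c. chabaudi AS IE; 7.5 mg/kg/day given i.p. for 11 days (0-10 p.i.) from 1 h p.i., then withdrawn. Parasitemia followed in Giemsa-stained smears until day 22 p.i. versus untreated mice; Mann-Whitney U test.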

Plasmodium falciparum [24] = test: Antimalarial activity against chloroquine-resistant Plasmodium falciparum S20 infected in erythrocytes after 48 hrs by [3H]hypoxanthine incorporation assay; format: functional, organism-based
Outline: (§5)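 Erythrocytes infected with P. falciparum at 1% parasitemia, 2% final hematocrit; growth read by [3H]-hypoxanthine incorporation after 48 h at 37°C. Inhibition % = [1 – (CPM treated IE – CPM NE)/(CPM untreated IE – CPM NE)] x 100, untreated IE as 100% growth. Triplicates, at least three times with different batches and cells; concentrations from 0.06 µM upward; IC50 from dose-response.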

Plasmodium chabaudi [25] = test: Antimalarial activity against nonlethal Plasmodium chabaudi chabaudi AS infected in C57BL/6 mouse assessed as inhibition of parasitemia at 3.75 mg/kg/day, ip administered 1 hr post-infection and measured on day 8 post-infection; format: functional; details: route intraperitoneal; outline: as §3
Plasmodium falciparum [26] = test: Antimalarial activity against chloroquine-sensitive Plasmodium falciparum 3D7 infected in erythrocytes after 48 hrs by [3H]hypoxanthine incorporation assay; format: functional, organism-based; outline: as §5

Q: For `O=C1NC(c2c[nH]c3ccc(O)cc23)=C/C1=C1\C(=O)Nc2ccccc21` [VIOLACEIN], which inhibition (Plasmodium chabaudi [1]) is on record?
A: inactive

Q: And the survival at 7.5 mg/kg/day (Plasmodium chabaudi [2])?
A: 80%

Q: What about the inhibition in vivo at 3.75 mg/kg/day (Plasmodium chabaudi [3]) of the same molecule?
A: 33.2%

Q: And the survival at 7.5 mg/kg/day (Plasmodium chabaudi [4])?
A: 10%

Q: And the inhibition (Plasmodium chabaudi [5])?
A: inactive

Q: And the inhibition (Plasmodium chabaudi [6])?
A: inactive

Q: What about the inhibition in vivo at 7.5 mg/kg/day (Plasmodium chabaudi [7]) of the same molecule?
A: 50.1%

Q: And the survival at 7.5 mg/kg/day (Plasmodium chabaudi [8])?
A: 14%

Q: And the inhibition in vivo at 7.5 mg/kg/day (Plasmodium chabaudi [9])?
A: 84.7%

Q: And the inhibition in vivo at 0.75 mg/kg/day (Plasmodium chabaudi [10])?
A: 48.9%

Q: And the inhibition in vivo at 7.5 mg/kg/day (Plasmodium chabaudi [11])?
A: 75.4%

Q: What about the inhibition (Plasmodium falciparum [12]) of the same molecule?
A: Active

Q: And the inhibition in vivo at 7.5 mg/kg/day (Plasmodium chabaudi [13])?
A: 86.9%

Q: What about the inhibition (Plasmodium falciparum [14]) of the same molecule?
A: Active

Q: And the inhibition in vivo at 0.75 mg/kg/day (Plasmodium chabaudi [15])?
A: 20.4%

Q: What about the inhibition in vivo at 0.75 mg/kg/day (Plasmodium chabaudi [16]) of the same molecule?
A: 39.2%

Q: And the inhibition in vivo at 7.5 mg/kg/day (Plasmodium chabaudi [17])?
A: 56.5%

Q: What about the inhibition in vivo at 0.075 mg/kg/day (Plasmodium chabaudi [18]) of the same molecule?
A: 12%

Q: What about the inhibition in vivo at 3.75 mg/kg/day (Plasmodium chabaudi [19]) of the same molecule?
A: 64.9%

Q: And the inhibition in vivo at 0.75 mg/kg/day (Plasmodium chabaudi [20])?
A: 3.58%

Q: And the inhibition in vivo at 3.75 mg/kg/day (Plasmodium chabaudi [21])?
A: 82.1%

Q: And the Activity [22]?
A: Toxic

Q: What about the inhibition in vivo at 7.5 mg/kg/day (Plasmodium chabaudi [23]) of the same molecule?
A: 59%

Q: And the IC50 (Plasmodium falciparum [24])?
A: 630 nM

Q: What about the inhibition in vivo at 3.75 mg/kg/day (Plasmodium chabaudi [25]) of the same molecule?
A: 75.7%

Q: And the IC50 (Plasmodium falciparum [26])?
A: 850 nM

Source: ChEMBL document CHEMBL1649433, “Violacein extracted from Chromobacterium violaceum inhibits Plasmodium growth in vitro and in vivo” (Antimicrob Agents Chemother, 2009)
